Calls of active or inactive are those of the source. No cut-off for these calls is given here.
Experiments:
MDA-MB-231 = assay: Cell viability of estrogen receptor negative MDA-MB-231 cells at 5 uM after 48 hrs by MTT assay relative to DMSO; type: functional, Homo sapiens
Outline: (§1)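 Cells were seeded, left to attach for 24 h, then switched to phenol red-free DMEM with 5% charcoal-stripped FBS. After a further 24 h, compound was added at 5 µM in DMSO (final DMSO ≤0.1%) and incubated 48 h. Viability was read as absorbance at 570 nm by MTT-type kit and expressed relative to DMSO, mean of three determinations.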

MCF7 [1] = assay: Cell viability of estrogen receptor positive MCF7 cells at 5 uM after 48 hrs by MTT assay relative to DMSO; type: functional, Homo sapiens; outline: as §1
MCF7 [2] = assay: Enhancement of growth of estrogen receptor positive MCF7 cells at 5 uM after 48 hrs by MTT assay relative to DMSO; type: functional, cell-based; settings: Homo sapiens; outline: as §1
[3] = biological target: T1, Estrogen receptor (Homo sapiens) (UniProt P03372); assay: Agonist activity at human recombinant ERalpha expressed in MCF7 cells assessed as ERE-driven transactivation at 2.5 uM by luciferase reporter assay relative to DMSO; type: functional, cell-based
T1 sequence (whole entry): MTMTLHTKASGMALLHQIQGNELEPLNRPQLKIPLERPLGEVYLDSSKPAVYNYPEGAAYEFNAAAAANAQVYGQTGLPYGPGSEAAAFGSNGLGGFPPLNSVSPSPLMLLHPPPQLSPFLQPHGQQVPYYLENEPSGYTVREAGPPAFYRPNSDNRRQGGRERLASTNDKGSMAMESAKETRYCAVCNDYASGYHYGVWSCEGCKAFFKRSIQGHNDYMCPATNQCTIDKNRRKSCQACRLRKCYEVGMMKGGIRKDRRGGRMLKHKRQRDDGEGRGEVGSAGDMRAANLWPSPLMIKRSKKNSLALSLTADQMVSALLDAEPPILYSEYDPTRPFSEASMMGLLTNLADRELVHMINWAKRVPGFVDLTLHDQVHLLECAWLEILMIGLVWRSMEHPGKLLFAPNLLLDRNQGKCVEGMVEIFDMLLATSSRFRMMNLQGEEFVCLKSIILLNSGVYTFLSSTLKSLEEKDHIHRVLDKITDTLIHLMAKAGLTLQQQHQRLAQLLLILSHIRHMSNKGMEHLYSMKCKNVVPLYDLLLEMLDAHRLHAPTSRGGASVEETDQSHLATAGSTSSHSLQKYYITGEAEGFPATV
Outline: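 MCF-7 cells in phenol red-free DMEM with 10% charcoal-stripped FBS, plated in triplicate, transfected 24 h later with pCMV-hERa, 3x-ERE-TATA-Luc and pCMV-b. Test compound (2.5 µM) or DMSO added after transfection; lysed after 24 h. Luciferase normalized to b-galactosidase; reported as ratio of compound RLA to DMSO RLA, mean of three determinations.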

[4] = biological target: T1, Estrogen receptor (Homo sapiens); assay: Displacement of ES2 ligand from human recombinant ERalpha relative to tamoxifen
Outline: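 Fluorescence polarization competition assay. Recombinant hERa (7 nM) was preincubated with fluorescent estrogenic probe ES2 (1 nM) in screening buffer, then combined with serial DMSO dilutions of test molecule. After 1 h at room temperature, polarization was read (ex 495 nm, em 535 nm).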

[5] = biological target: T2, Progesterone receptor (Homo sapiens) (UniProt P06401); assay: Antagonist activity at human PR in T47D cells assessed as MMTV-driven transactivation at 5 uM by luciferase reporter assay relative to progesterone; type: functional, cell-based; set-up: scale not given: the % may be the effect or the level left
T2 sequence (whole entry): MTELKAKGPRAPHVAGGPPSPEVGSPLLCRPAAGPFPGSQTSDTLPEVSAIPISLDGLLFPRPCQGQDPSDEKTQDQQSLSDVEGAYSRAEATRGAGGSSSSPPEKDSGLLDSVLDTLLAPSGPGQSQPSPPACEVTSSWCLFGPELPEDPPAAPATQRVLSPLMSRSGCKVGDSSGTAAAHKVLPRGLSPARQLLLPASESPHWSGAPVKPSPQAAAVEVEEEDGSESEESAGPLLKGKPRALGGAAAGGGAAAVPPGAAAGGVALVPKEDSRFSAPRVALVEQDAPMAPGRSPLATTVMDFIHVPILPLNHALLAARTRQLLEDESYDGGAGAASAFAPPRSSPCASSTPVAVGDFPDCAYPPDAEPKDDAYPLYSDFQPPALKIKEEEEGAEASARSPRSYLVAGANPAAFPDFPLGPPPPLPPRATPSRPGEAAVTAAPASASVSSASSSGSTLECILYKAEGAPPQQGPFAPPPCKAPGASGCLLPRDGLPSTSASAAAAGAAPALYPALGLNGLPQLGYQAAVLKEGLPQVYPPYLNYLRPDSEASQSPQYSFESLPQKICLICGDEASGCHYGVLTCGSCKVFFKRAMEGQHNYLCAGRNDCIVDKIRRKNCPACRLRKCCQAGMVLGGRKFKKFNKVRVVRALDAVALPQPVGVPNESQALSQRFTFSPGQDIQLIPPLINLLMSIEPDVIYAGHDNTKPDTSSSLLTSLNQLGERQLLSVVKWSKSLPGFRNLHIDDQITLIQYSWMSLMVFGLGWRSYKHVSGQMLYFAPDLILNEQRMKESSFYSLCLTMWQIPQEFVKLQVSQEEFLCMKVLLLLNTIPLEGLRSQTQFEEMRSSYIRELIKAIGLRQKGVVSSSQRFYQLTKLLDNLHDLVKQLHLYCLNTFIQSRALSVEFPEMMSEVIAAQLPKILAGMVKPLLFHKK
Outline: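 T47D cells in phenol red-free RPMI + 10% charcoal-stripped FBS, 3 × 10⁵ cells/well in triplicate. After 24 h, transfected with pCMV-hPR, pMMTV-Luc reporter and pCMV-β normaliser. Treated for 24 h in the presence of 1 nM progesterone. MMTV-driven luciferase measured on lysate and normalised to β-galactosidase luminescence.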

[6] = biological target: T1, Estrogen receptor (Homo sapiens); assay: Agonist activity at human ERalpha in T47D cells assessed as enhancement of AP1-driven transactivation at 5 uM by luciferase reporter assay relative to DMSO; type: functional, cell-based
Outline: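 T47D cells grown in RPMI 1640 + 10% FBS, plated in triplicate at 3 × 10⁵ cells/well in phenol red-free RPMI + 10% charcoal-stripped FBS. After 24 h, transfected with pCMV-hERa, AP1-Luc reporter and pCMV-β (β-gal normalisation). Compound at 5 µM or DMSO for 24 h. Luciferase read and normalised to β-gal. Result expressed as RLA of compound/RLA of DMSO.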

Row | Structure (SMILES) | Activity (MCF7 [2]) | relative binding affinity (RBA) [4] | also measured
1 | CC/C(=C(\c1ccccc1)c1ccc(OCCN(C)C)cc1)c1ccccc1 [TAMOXIFEN] | inactive |  | Activity (MDA-MB-231): 0.65; Activity (MCF7 [1]): 0.43
2 | CCCCNC(=O)CCCCCCCCCCOC[C@@H]1Cc2ccccc2CN1C(=O)c1cccc(C)c1 | inactive | 0.156 | Activity [3]: Active
3 | CCCCNC(=O)CCCCCCCCCCOC[C@@H]1Cc2ccccc2CN1C(=O)c1ccc(F)cc1 | inactive | 0.264 | 
4 | CCCCNC(=O)CCCCCCCCCCOC[C@@H]1Cc2ccccc2CN1C(=O)c1cccc(O)c1 | inactive | 5 | Activity (MDA-MB-231; Homo sapiens): inactive; Activity (MCF7 [1]): 0.48
5 | CCCCNC(=O)CCCCCCCCCCOC[C@@H]1Cc2ccccc2CN1C(=O)c1ccc(O)cc1 | inactive | 1.79 | 
6 | CCCCNC(=O)CCCCCCCCCCOC[C@@H]1Cc2ccccc2CN1C(=O)c1cccc(F)c1 | inactive | 0.287 | 
7 | CCCCNC(=O)CCCCCCCCCCOC[C@@H]1Cc2ccccc2CN1C(=O)Cc1cccc(F)c1 | inactive | 0.267 | Activity [3]: Active
8 | CCCCNC(=O)CCCCCCCCCCOC[C@@H]1Cc2ccccc2CN1C(=O)c1cccc(Cl)c1 | inactive | 0.156 | Activity [5]: 54%; Activity [6]: Active
9 | CCCCNC(=O)CCCCCCCCCCOC[C@@H]1Cc2ccccc2CN1C(=O)c1ccc(OC)cc1 | inactive | 0.14 | 
10 | CCCCNC(=O)CCCCCCCCCCOC[C@@H]1Cc2ccccc2CN1C(=O)c1ccc(C)cc1 | inactive | 0.132 | Activity [3]: Active
11 | C[C@]12CC[C@@H]3c4ccc(O)cc4C[C@@H](CCCCCCCCC[S+]([O-])CCCC(F)(F)C(F)(F)F)[C@H]3[C@@H]1CC[C@@H]2O (stereo not given in full) |  |  | Activity [5]: 48%
12 | CCCCNC(=O)CCCCCCCCCCOC[C@@H]1Cc2ccccc2CN1C(=O)c1ccccc1F | inactive | 0.225 | 
13 | CCCCCCCCNC(=O)CCCCCCCCCCOC[C@@H]1Cc2ccccc2CN1C(=O)c1cccc(F)c1 | inactive | 0.177 | 
14 | CCCCNC(=O)CCCCCCCCCCOC[C@@H]1Cc2ccccc2CN1C(=O)c1cccc(OC)c1 | inactive | 0.192 | 
